Values after ≈ are worked out from the molar mass of the structure shown.
Assays:
Format in all cases: functional
[1] = system: Caenorhabditis elegans; test: Compound was evaluated for the binding affinity for Caenorhabditis elegans avermectin using Caenorhabditis elegans membrane homogenates using [3H]IVM as radioligand
Outline: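 C. elegans worms washed with 50 mM HEPES pH 7.4, homogenized; 1000g supernatant spun at 28 000g, pellet resuspended to about 12.5 μg protein/mL. Membranes (1.0 mL) incubated with [3H]-IVM (22,23-ditritioivermectin) at 22 °C for 45 min with and without analogs. Filtration over GF/B filters, rinse with cold HEPES containing 0.25% Triton X-100, scintillation counting; IC50 reported.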

[2] = system: Artemia salina; test: Compound was evaluated for the biological activity by (Artemia salina) brine shrimp immobilization assay
Outline: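 Compounds dissolved at 1 mg/mL in acetonitrile, tested in duplicate as 2-fold serial dilutions in acetonitrile across a row. Brine shrimp added in 0.20 mL brine per well. Immobilization scored by microscope after 6 h at room temperature; IC100 reported.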

[3] = system: Caenorhabditis elegans; test: Compound was evaluated for the biological activity by Caenorhabditis elegans motility assay.
Outline: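 About 100 worms per tube, rinsed and resuspended in Krebs bicarbonate buffer pH 7.4. Compounds in DMSO, final 1% DMSO in 500 μL. After 16 h at 22 °C, motility scored by microscope; percentage of immotile worms determined at several concentrations per compound.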

IC50 [1] [nM] | Molecule | IC50 ([1]; Caenorhabditis elegans, 45 min) [nM] | IC100 [2] [ng/mL] | EC50 ([3]; read-out: ED50 (the source's name)) [mg/L] | ED50 [3] [mg/L]
 | CCC(C)[C@H]1O[C@]2(CC[C@@H]1C)C[C@@H]1C[C@@H](C/C=C(\C)C(OCOCCN3CC3)[C@@H](C)/C=C/C=C3\COC4[C@H](O)C(C)=C[C@@H](C(=O)O1)[C@]34O)O2 (stereo partly specified) | 5 | 3470 | 0.048 (≈ 0.07 µM) | 
0.1 | IVERMECTIN [listing 1 of 2 here] |  |  |  | 
 | IVERMECTIN [listing 2 of 2 here] |  | 430 |  | 0.007
